The text below walks through data of ChEMBL document CHEMBL4480410, “Targeting the MKK7-JNK (Mitogen-Activated Protein Kinase Kinase 7-c-Jun N-Terminal Kinase) Pathway with Covalent Inhibitors” (J Med Chem, 2019).

SMILES strings stand for the structures. Converted amounts (≈) assume the structure as drawn. The source made the active and inactive calls. The calls are words filed in the database; no cut-off is given here.

A short description of data set [1]: Inhibition of N-terminal His-tagged MKK7 beta1 S273D/T275D double mutant (unknown origin) expressed in insect cells using JNK1 K55M mutant as substrate by ADP-Glo assay. On the set-up: species or system Homo sapiens. The method, boiled down: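 ADP-Glo luminescence run per supplier protocol. Kinase: MKK7 beta1 (aa 1-462, TEV-cleavable N-terminal His6 tag, S273D/T275D) expressed in Sf9 insect cells, used at 20 nM. Substrate: JNK1 K55M at 5 µM. Compound dispensed acoustically; read on plate reader.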
Background: ADP-Glo turns the ADP formed in a reaction into a luminescent signal.

In data set [2] the target is Epidermal growth factor receptor (Homo sapiens, UniProt P00533). Kind of data set: Inhibition of wild type EGFR (unknown origin) by HTRF assay. (In general: In TR-FRET formats the signal depends on donor and acceptor labels being close together.)
Chain of Epidermal growth factor receptor (Homo sapiens, UniProt P00533) (P00533 whole entry): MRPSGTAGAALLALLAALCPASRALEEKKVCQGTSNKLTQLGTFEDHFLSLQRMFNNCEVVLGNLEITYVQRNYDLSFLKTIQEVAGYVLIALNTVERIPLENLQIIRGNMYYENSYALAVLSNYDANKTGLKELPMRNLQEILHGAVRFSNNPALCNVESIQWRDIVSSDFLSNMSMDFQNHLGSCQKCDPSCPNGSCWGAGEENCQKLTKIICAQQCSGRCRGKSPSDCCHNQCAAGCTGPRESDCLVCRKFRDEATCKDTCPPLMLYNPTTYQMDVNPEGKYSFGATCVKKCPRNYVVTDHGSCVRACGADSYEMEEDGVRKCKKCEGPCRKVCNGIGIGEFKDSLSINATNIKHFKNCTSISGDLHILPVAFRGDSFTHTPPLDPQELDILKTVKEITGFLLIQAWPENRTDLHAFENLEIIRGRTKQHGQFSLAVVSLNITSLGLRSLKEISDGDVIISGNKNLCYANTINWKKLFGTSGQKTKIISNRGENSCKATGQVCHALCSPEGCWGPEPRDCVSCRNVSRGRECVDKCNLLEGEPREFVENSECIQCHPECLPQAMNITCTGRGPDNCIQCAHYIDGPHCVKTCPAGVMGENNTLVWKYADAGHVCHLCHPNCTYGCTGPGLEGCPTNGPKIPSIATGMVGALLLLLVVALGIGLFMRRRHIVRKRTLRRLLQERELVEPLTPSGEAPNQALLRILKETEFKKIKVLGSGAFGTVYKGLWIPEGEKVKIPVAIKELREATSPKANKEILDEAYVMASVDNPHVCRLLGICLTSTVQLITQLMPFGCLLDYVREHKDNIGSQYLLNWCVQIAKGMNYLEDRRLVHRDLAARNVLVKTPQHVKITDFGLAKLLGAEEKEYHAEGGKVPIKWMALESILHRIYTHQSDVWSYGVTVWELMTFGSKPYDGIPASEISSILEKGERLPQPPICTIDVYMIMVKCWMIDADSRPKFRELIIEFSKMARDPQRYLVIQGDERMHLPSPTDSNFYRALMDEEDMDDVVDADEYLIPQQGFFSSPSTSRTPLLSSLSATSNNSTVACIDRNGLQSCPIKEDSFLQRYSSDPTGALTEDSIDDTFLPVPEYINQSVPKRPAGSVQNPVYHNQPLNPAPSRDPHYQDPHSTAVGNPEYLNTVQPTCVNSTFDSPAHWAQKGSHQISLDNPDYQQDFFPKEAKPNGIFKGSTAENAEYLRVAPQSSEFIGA
Data set [3] addresses Epidermal growth factor receptor (Homo sapiens, UniProt P00533, L858R/T790M). Kind of data set: Inhibition of EGFR L858R/T790M double mutant (unknown origin) by HTRF assay.
Data set [4] is described as follows: Kinetic solubility of the compound in Hepes buffer at pH 7.4 after 90 mins. It counts as physicochemical. To be noted: read-out: Kinetic_solubility. The procedure, abridged:
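Compound diluted from 10 mM DMSO stock to 500 µM final in 50 mM Hepes, pH 7.4, shaken 90 min at room temperature. Filtered through 0.2 µm PVDF, then OD scanned 250–500 nm in 10 nm steps. Solubility taken from AUC, normalized to a dilution in acetonitrile.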

The nature of data set [5]: Permeability of the compound assessed as drug flux at 500 uM after 16 hrs by PAMPA. It counts as ADME. The method, boiled down: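 10 mM DMSO stock diluted to 500 µM final in 50 mM Hepes pH 7.4 on membrane coated with 10% dioleoylphosphatidylcholine, 0.5% cholesterol in dodecane; 16 h room temperature, wet chamber.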
On the technique in general: The PAMPA barrier holds no transporters, so it reflects passive diffusion.

Data set [6] in a line: Apparent permeability across apical to basolateral side in human Caco2 cells at 5 uM after 2 hrs by transwell membrane based assay. It counts as ADME, cell-based. To be noted: Caco-2. The procedure, abridged:
(§1)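 10 mM DMSO stock diluted to 5 µM final in HBSS pH 7.4; 2 h at 37 °C, 5% CO2 on Caco-2 monolayers grown 21 days on transwell membranes.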

Data set [7] is described as follows: Apparent permeability across basolateral to apical side in human Caco2 cells at 5 uM after 2 hrs by transwell membrane based assay. It counts as ADME, cell-based, Caco-2. To be noted: caco-2, 2 h, 5 µM. The method, boiled down:
as §1

Data set [8] can be described thus: Apparent permeability across apical to basolateral side in MDCK2-MDR1 cells at 10 uM after 2 hrs by transwell membrane based assay. It counts as ADME, cell-based, Canis lupus familiaris. To be noted: dog, MDCK-MDR1. The procedure, abridged:
(§2)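 Compound at 10 µM in HBSS added to apical or basolateral side of MDCKII-MDR1 monolayer, 2 h at 37 °C. Both sides quantified by LC-MS/MS; Papp A–B or B–A from receiver concentration and volume, time, membrane area and initial donor concentration.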

Data set [9] can be described thus: Apparent permeability across basolateral to apical side in MDCK2-MDR1 cells at 10 uM after 2 hrs by transwell membrane based assay. To be noted: dog, MDCK-MDR1. Format: ADME, cell-based, Canis lupus familiaris. The method, boiled down: as §2
Data set [10] can be described thus: Stability in human plasma assessed as compound remaining at 5 uM after 1 hr by LC/MS analysis. Format: ADME, cell-free. To be noted: read-out: Stability. The method, boiled down:
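Compound at 5 µM incubated 1 h at 37 °C in human or mouse plasma; percentage remaining quantified by LC/MS.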

Data set [11] is described as follows: Protein binding in human plasma at 5 uM after 6 hrs by LC/MS analysis. To be noted: read-out: PPB (converted). Format: ADME, cell-free. The method, boiled down: (§3)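 Equilibrium dialysis of plasma with compound at 5 µM, 6 h at 37 °C; final compound concentrations determined by LC/MS to give percent bound.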
Data set [12] in a line: Protein binding in mouse plasma at 5 uM after 6 hrs by LC/MS analysis. It counts as ADME, cell-free. To be noted: read-out: PPB (converted). The method, boiled down:
as §3

The target of data set [13] is T1, Dual specificity mitogen-activated protein kinase kinase 7 (Homo sapiens) (UniProt O14733).
T1 sequence (whole entry): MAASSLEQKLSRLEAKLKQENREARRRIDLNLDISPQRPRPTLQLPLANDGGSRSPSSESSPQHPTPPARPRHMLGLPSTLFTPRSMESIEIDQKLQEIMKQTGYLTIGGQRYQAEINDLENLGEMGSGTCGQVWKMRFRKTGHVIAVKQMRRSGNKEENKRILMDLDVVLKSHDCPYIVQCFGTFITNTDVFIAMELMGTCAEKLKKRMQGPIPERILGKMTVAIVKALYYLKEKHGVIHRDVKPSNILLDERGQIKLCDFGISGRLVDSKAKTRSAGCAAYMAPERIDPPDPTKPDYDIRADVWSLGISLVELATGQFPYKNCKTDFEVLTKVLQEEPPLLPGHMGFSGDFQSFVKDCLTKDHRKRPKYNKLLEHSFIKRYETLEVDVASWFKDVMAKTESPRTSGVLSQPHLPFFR
Kind of data set: Covalent binding affinity to MKK7 (unknown origin) assessed as formation of covalent bond with Cys218 residues by MS/MS analysis. The procedure, abridged:
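Protein at 1 mg/mL incubated with 2-fold molar excess of compound, 30 min on ice, then denatured and run on 15% SDS gel. Band excised, reduced with 50 mM DTT (1 h, 37 °C), alkylated with 55 mM iodoacetamide (1 h, 20 °C), digested with 0.1 mg/mL trypsin 20 h at 30 °C, acidified with TFA. Analysed by ion-trap MS/MS.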

Data set [14] has as its target T2, Dual specificity mitogen-activated protein kinase kinase 7 (Mus musculus) (UniProt Q8CE90).
T2 sequence (whole entry): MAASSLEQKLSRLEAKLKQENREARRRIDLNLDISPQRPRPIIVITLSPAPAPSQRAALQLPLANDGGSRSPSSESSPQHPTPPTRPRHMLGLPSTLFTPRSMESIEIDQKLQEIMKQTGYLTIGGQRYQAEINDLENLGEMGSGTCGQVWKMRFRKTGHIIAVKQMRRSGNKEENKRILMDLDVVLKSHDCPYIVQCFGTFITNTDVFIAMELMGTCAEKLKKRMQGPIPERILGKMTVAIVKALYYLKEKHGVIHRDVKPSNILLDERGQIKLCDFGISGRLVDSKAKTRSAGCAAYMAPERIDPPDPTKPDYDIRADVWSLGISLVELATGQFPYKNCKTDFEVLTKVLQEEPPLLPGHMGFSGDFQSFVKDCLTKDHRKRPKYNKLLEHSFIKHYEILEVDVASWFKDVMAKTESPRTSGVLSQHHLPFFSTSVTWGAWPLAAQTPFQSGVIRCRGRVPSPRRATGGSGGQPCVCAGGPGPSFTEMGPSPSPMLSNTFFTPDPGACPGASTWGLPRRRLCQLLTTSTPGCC
Kind of data set: Inhibition of MKK7 in mouse DRG cells assessed as reduction in JNK phosphorylation at 1 uM after 2 hrs by Western blot analysis. It counts as cell-based. The method, boiled down:
(§4)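 Dissociated DRG neurons plated on laminin for 3 h, medium replaced, compound added for a further 2 h. Neurons lysed in RIPA buffer with phosphatase inhibitors. Western blots probed for phospho-cJun, cJun, phospho-JNK and JNK.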

Data set [15] has as its target T2, Dual specificity mitogen-activated protein kinase kinase 7 (Mus musculus). Kind of data set: Inhibition of MKK7 in mouse DRG cells assessed as reduction in cJUN phosphorylation at 1 uM after 2 hrs by Western blot analysis. Format: cell-based. The method, boiled down:
as §4

Chain of Epidermal growth factor receptor (Homo sapiens, UniProt P00533, L858R/T790M) (P00533 25-1210 T790M/L858R limits assumed): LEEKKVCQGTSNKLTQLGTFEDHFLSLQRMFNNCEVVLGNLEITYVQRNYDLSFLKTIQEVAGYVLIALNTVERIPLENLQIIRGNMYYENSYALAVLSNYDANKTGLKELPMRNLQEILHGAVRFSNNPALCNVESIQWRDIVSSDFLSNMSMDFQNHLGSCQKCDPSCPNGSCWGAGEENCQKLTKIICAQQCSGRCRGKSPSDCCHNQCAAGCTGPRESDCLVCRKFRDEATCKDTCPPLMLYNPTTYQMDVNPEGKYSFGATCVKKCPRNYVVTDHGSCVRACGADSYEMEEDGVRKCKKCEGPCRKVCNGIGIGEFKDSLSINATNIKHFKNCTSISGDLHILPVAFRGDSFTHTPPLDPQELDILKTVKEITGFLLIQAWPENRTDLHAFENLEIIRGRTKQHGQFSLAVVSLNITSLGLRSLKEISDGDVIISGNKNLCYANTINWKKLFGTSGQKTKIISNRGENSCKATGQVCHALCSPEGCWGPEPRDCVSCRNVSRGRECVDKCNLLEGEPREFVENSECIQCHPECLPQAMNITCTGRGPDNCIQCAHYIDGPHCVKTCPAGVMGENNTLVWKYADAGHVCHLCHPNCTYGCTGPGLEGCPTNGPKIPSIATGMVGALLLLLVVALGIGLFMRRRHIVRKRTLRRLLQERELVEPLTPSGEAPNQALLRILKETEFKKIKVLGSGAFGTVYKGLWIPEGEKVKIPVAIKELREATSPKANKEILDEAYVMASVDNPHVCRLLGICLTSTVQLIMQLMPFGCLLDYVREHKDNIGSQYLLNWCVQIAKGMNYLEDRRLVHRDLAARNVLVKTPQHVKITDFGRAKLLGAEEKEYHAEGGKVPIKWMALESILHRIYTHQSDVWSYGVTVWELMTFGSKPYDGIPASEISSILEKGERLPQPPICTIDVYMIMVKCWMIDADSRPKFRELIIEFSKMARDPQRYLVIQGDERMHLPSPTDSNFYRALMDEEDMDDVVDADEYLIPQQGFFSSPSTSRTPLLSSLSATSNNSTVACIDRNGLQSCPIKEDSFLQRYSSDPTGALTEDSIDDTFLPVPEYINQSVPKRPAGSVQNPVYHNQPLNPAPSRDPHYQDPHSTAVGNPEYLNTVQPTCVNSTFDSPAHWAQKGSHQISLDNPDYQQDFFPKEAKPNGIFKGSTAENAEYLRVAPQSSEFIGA

As for `C=CC(=O)N1CCC[C@@H](n2nc(-c3cn(Cc4nc5ccc(Cl)cn5c4Br)nn3)c3c(N)ncnc32)C1`, the IC50 in data set [1] was 669 nM; in [2] it was 85 nM; in [3], 104 nM.

In turn, `C=CC(=O)N1CCC[C@@H](n2nc(-c3ccc(Oc4ccccc4)cc3)c3c(N)ncnc32)C1` [IBRUTINIB] came in with a half-maximal inhibitory concentration (IC50) in data set [1] of 78 nM. The solubility kinetic at 1.5 h in data set [4] turned out to be 36 µM (≈ 15.9 µg/mL). In [5], the permeability is 38%. Moreover, the Papp A→B at 2 h, 5 µM in data set [6] amounted to 40 ×10⁻⁶ cm/s. Besides, in [7], the Papp was 0.9 ×10⁻⁶ cm/s. In addition, in data set [8], the Papp A→B at 2 h, 10 µM amounted to 22 ×10⁻⁶ cm/s. Besides, the Papp B→A at 2 h, 10 µM in [9] was 3 ×10⁻⁶ cm/s. For the same molecule, in [10], the remaining at 1 h, 5 µM amounted to 79.7%. In addition, the values for the fraction unbound at 6 h, 5 µM in data set [11] and in [12] were 0.024 and 0.011, respectively. Moreover, in data set [13], the outcome was Active.

Consider `CCC(=O)N1CCC[C@@H](n2nc(-c3cn(-c4ccc(C(C)=O)cc4)nn3)c3c(N)ncnc32)C1`, for which the IC50 is > 10000 nM in [1], 649 nM in data set [2] and 677 nM in [3]. Besides, the inhibition result in data set [14] and in data set [15] was “inactive” throughout.

As to `C=CC(=O)N1CCC[C@@H](n2nc(-c3cn(-c4cc(C(F)(F)F)cnc4C#N)nn3)c3c(N)ncnc32)C1`, the half-inhibitory concentration (IC50) in data set [1] amounted to 788 nM; in [2], 6 nM; in [3], 28 nM.

`C=CC(=O)N1CCC[C@@H](n2nc(-c3cn(C)c4ccccc34)c3c(N)ncnc32)C1` displayed a half-inhibitory concentration (IC50) in data set [1] of 302 nM.

For the molecule `C#Cc1nn([C@@H]2CCCN(C(=O)C=C)C2)c2ncnc(N)c12`, the midpoint of inhibition in data set [1], the IC50, lay at 40 nM. Moreover, the result in data set [13] was Active.

The term IC50 denotes the concentration needed to halve the response being measured. Read a low IC50 as higher potency. In general, Papp A→B refers to how fast a substance crosses the layer from the apical side. What is called Papp is the rate of passage across a membrane or cell layer, normalised by area and donor concentration. The Papp B→A is the apparent permeability from the basolateral to the apical side of a cell layer.
